In the EternaBench riboswitch data:

System: MS2 coat protein
Test: apparent Kd, MS2 coat protein; higher = weaker binding; RNA-MaP array; FMN 200 µM where present
Summary of the method: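 Green signal was scaled to red-channel RNA signal and control-cluster median Fmax, and the apparent Kd was taken as the median of filtered per-cluster binding-curve fits. The binding series used SNAP-549-labelled MS2 coat protein from 0.7 or 1.5 nM, doubling to 3 µM, on designs transcribed by stalled E. coli RNA polymerase on Illumina sequencing-chip clusters. Each series ran without and then with constant ligand in 100 mM Tris-HCl pH 7.5, 80 mM KCl, 4 mM MgCl2, BSA, DTT, yeast tRNA and Tween-20.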

[1] = designed as: ON switch for flavin mononucleotide, no ligand
[2] = ligand present: flavin mononucleotide, designed as: ON switch for flavin mononucleotide
[3] = designed as: OFF switch for flavin mononucleotide, no ligand
[4] = ligand present: flavin mononucleotide, designed as: OFF switch for flavin mononucleotide

Sequence	apparent Kd [1] [µM]	apparent Kd [2] [µM]	apparent Kd [3] [µM]	apparent Kd [4] [µM]
GCAGCACAAUAUUACAUGAGGAUCACCCAUGUCGAUUGUUAUGAGGAUAUGCAUCGUAUGAAGUUGCAGAAGGCAUUGUGCUGC	0.0094	0.00609		
AGAGGACAUGAGGAUCACCCAUGUAAGGAUAUGCGGAGAGUUUGGAGAGGUCGGGUAGGCAGAAGGUACAGGAG			0.0651	0.0917
AUAUAAUAUCAGGAUAUGACUAGCCUCGGCUAGUCAGAAGGGAUGACAUGAGGAUCACCCAUGUGAUCAUAUAU			0.0328	0.156
AUAAUGAGAGGAUAUACAUGAGGAUCACCCAUGUUUUUAUCACGUCGUGCUCCAUUACGUAGAAGGCUCAUUUA			0.0363	0.0537
UUGGACGUCGUAGGAUAUGUAGGAUUCUCCUACAUGAGGAUCACCCAUGUUGACAUGGAGGACGGACAGAAGGACGGUGUCCAU	0.0141	0.00564		
UAAGUUUUGGUAGGAUAUACUUUAAAUUUCUCUAUCCAUACAUGAGGAUCACCCAUGUUUACAUUGUAGAAGGACCUUUAUGUU			0.0367	0.034
UGGUACUAGGGAGGAUAUGCGAAGAUACAUGAGGAUCACCCAUGUUUAAGAAUGCCGAGAGGCAACUAGAAGGCCCUAGUACCU	0.0085	0.00538		
UUGACGGCAGGAUAUACAUGAGGAUCACCCAUGUAAAUUUUUCGUUUAACUUGAAUGUGUAGAAGGGCCAAAAU			0.0194	0.0188
UGAAUAAUGUUAGGAUAUACAUGAGGAAUCCUCGUAGAAGGAACAUGACAUGAGGAUCACCCAUGUAGCGCUCAGAAGAGCGCA	0.14	0.135		
ACACUACAUGAGGAUCACCCAUGUCAGGAUAUCGAUAUCACAACUCAUCAACCUCACUCGAGAAGGGACACAUA			0.024	0.0238
GGAAUACAUGAGGAUCACCCAUGUAAGGAUAUGCUGAAUAACACGGAAUAAUCGUGCAGCAGAAGGUACAAAGG			0.145	0.111
CAUGUCCUCACAGGAUAUGCACCACUUUGUGGUGCAGAAGGGUGAAUACAUGAGGAUCACCCAUGUGGACAUGAUAUAUUUAAU	1.14	0.0722		
UUGGACGUCGUAGGAUGUGUAGGAUAUUCCUACAUGAGGAUCACCCAUGUUGACAUGGAAGAAGGACAGAAGGACGAUGUCCAU	0.386	0.0129		
GCAUCCCAUGUCAGGAUAUGCUGUACCUUGGUACAGCAGAAGGGACAUGAGGAUCACCCAUGUGCCUAGGAUGC			0.0512	0.438
AAAUUUAACGAAGGAUAUGGUUACAUGAGGAUCACCCAUGUGUGCCUUGUGAUUUUGUUUAAGUUCCAGAAGGUCGUAUACAUA			0.0264	0.168
GGAGCACACAUUAACAUGAGGAUCACCCAUGUCAAAAGACAUGAGGAUAUGGAUCCGAAAAGGACCCAGAAGGCAUGGUGCUCC	0.427	0.0218		
UUAUUAUAUGUAGGAUAUGCAUAUUAUUAUUAUGCAGAAGGACAUGAGGAUCACCCAUGUAUAUUGUUGUUGUAUAUUAUAUAU			0.0251	0.0304
GUAGCAUGCCAAGGAUAUUCAUAUAAUAAGUAAACAUGAGGAUCACCCAUGUAGUGAGAGCCUUGGGAGAAGGUGGGAUGCUAC	0.0267	0.0419		
ACGCCCUGAGGAUAUCUUAUGCCGCACAUGAGGAUCACCCAUGUUCUCCUCCGGGCUCCGAGAGAAGGCAGGCCCA			0.00882	0.0102
GUUGGCUGAGGAUAUGCUUGCAUGCUUUUGUGUUGCGGGUGACAUGAGGAUCACCCAUGUAGAAGGUGGUCGGC			1.04	0.817
AAUACAAAUAGUCAGGAUAUCAAAAAUAAGACAUGAGGAUCACCCAUGUAAUAAGUAAAAGUAAAUGAGAAGGGACAGGGUGAAA	0.168	0.266		

Sequence	apparent Kd [1] [µM]	apparent Kd [2] [µM]	apparent Kd [3] [µM]	apparent Kd [4] [µM]
AAUAAUAAUGUCAGGAUAUCUAGAGCUUCGGCUCUAGAGAAGGGACAUGAGGAUCACCCAUGUCACUCAAUAAU			0.0162	0.0272
UUACUAUCACAGAAGGGUAGAUAGUAUAUAGAUGCAGGAUAUGUGACAUGAGGAUCACCCAUGUUUCACCCACAUGAGGAUCAC			0.0175	0.0189
CUUCUGUGAGGAUAUGUUAGUUCCCAGCAAAUCGCUGGGAGACAGAAGGCACAUGAGGAUCACCCAUGUGGGCG			0.0392	0.221
GUCGAGUGAGGAUAUGGUGAGUAGUGCCUGAGCGCUGCUCACCAGAAGGCACAUGAGGAUCACCCAUGUAUGUC			0.0137	0.0207
AAUAACAGAGGAUAUACUGUUUUAUGUAUUUAUUAUUUUAAACAUGAGGAUCACCCAUGUAGAAGGCUGAAUAA			0.0219	0.0186
AGUCGGAGCAGAGGAUAUACAUGAGGAUCACCCAUGUAAUAAAGUGAAGCCUGGAAACAGGCAAUGUAGAAGGCUGCUCCGACA			0.0281	0.232
AUAUUAAGUGUGAGGAUAUGCUGGUCCUUGGAUCAGCAGAAGGCACAUGAGGAUCACCCAUGUAAUAUAUUUAA			0.102	0.306
CUAAGACGAUGUCACGUUGUCGGGACAGAAGGCACGUACAUGAGGAUCACCCAUGUAAAACACAGUGAGGAUAUGUACCUGCGA	0.0308	0.0081		
GCAAUAGCAUGAGGAUAUGUUGGAGUUUAGACAGCAGAAGGCAUGUCAUAAGACAUGAGGAUCACCCAUGUAAUUACAAUAGCA	0.0327	0.0121		
AUAUGGGCCCAGAAGGUGCCAGCGAGAGCUGCACAUGAGGAUCACCCAUGUUGUCGGUGACGACGCAAGGAUAUGGGCCCAUAU	0.0221	0.00626		
UGUCGGAUCAGAGGAUAUUACAUGAGGAUCACCCAUGUAUGAACCAAUAGCUGGAAACAGCAAUGUAAGAAGGCUGCUCCGACA			0.0114	0.16
GUCAUGUCAGGAUAUUUUGGUCAACUCAUCGGUCGACCCUAAGAGAAGGGACAUGAGGAUCACCCAUGUUCGCA			0.0268	0.0779
GCUAAUUAGUGAGGAUAUACAUAAUUUAUUACUGUAGAAGGCACAAACCUCAAGACAUGAGGAUCACCCAUGUGGUAUUUAAGC			0.151	0.394
GAGGUAUAAGGAUAUACAUAGAUACAGACACAUGUUCAAGUACAUGAGGAUCACCCAUGUAGAAGGUAUAUAUC			0.0336	0.0306
UGUUGUAUUACAGGAUAUCUAGUAUUUUUAUUAAGAGAAGGGUAUUCACAUGAGGAUCACCCAUGUAUAUACGAGGAAGUUGUG	0.0424	0.0424		
GCCUAGACUAGGCCCACGGCAUCACAGGAUAUGCCAAUCACAUGAGGAUCACCCAUGUCAACUCCGCAGAAGGGUGAUAUCGUG	0.235	0.0143		
CCGGAUACGGGUAGCCUGACAUGAGGAUCACCCAUGUAAUACGAGGAUAUGGAUCCUAAUUGGAUCCAGAAGGUGUCAGGCUAC	1.31	0.734		
UCAUACAUUCGAGGAUAUCGGUGAGAAAUCUUUCGAGAAGGCGAUUCAUGAUUUAUUAUCCUGGACAUGAGGAUCACCCAUGUA	0.0853	0.0655		
UUGAAUUUAAACAUGAGGAUCACCCAUGUGUCAUAGUUGAUAUAGGAUAUGCUUAUACUUUGAAAGCAGAAGGAUGACGAUACU	0.0263	0.0119		
CCUAAGGACACAGGAUAUAGCGUGGUGGCUGGGCUCCCACGGCGAGCGGCGCUAGAAGGGUGACCACAUGAGGAUCACCCAUGU	0.538	0.148		
AGAUAACACCAGAAGGACAUGAGGAUCACCCAUGUAGGAUAUGGGCAUCACUCGAGAAAGAAAAGACCAAGUGGACACAUGGUC	0.147	0.011		
